Published values gathered from unrelated publications.
Each line is one published result; the experiments were not run side by side.
Action: inhibitor
rep main protease: Replicase polyprotein 1ab, main protease (rep, Severe acute respiratory syndrome coronavirus 2, UniProt P0DTD1)
rep papain-like protease: Replicase polyprotein 1ab, papain-like protease (rep, Severe acute respiratory syndrome coronavirus 2, UniProt P0DTD1)

CCn1nc2n(Cc3ccc(F)cc3)c(=O)c3nn(C)cc3n2c1=O
inhibition (rep main protease; enzyme activity; 20 µM): 15.5%

Cc1ccc2nc(Cl)c(/C=N/c3cccc([N+](=O)[O-])c3)cc2c1
inhibition (rep papain-like protease; enzyme activity; 100 µM): 21.7%

Cc1cccn2c(=O)c3cc(C(=O)Nc4ccc(N(C)C)cc4)n(C)c3nc12
inhibition (rep main protease; enzyme activity; 1 µM): 3.5%

CC(C)C[C@H](NC(=O)OCc1ccccc1)C(=O)N(C)N(C#N)CCC(N)=O
inhibition (rep main protease; enzyme activity, fluorescence; 50 µM, pH 7.2): 100%

C/N=c1\nc(-c2ccccc2)n(-c2ccccc2)s1
inhibition (rep main protease; enzyme activity; 20 µM): 96.7%

Cc1nc(C(=O)N2CC[C@@H]([C@@H]3CCCN3C(=O)c3cc(O)c4ccoc4c3)C2)cc(=O)[nH]1
inhibition (rep main protease; enzyme activity; 5 µM): 12.2%

NC(=S)NNc1ccc(S(N)(=O)=O)cc1
inhibition (rep main protease; enzyme activity; 20 µM): 42.1%

Cn1c(C(=O)Nc2ccc3c(c2)OCCO3)cc2c(=O)n3ccccc3nc21
inhibition (rep main protease; enzyme activity; 10 µM): 42%

Clc1nc2ccccc2cc1/C=N\c1ccc(-c2nc3ccccc3[nH]2)cc1
inhibition (rep papain-like protease; enzyme activity; 100 µM): 25.3%

C=C1C(=O)OC2C1C(O)CC1(C)C(O)CCC(C=O)C21 (stereo not drawn)
inhibition (rep main protease; enzyme activity; 20 µM): -62%

O=C1C=CC(=O)c2ccccc21
inhibition (rep main protease; enzyme activity; 0.1 µM): 25%

COc1cc([C@H]2OC[C@H]3[C@@H]2CO[C@H]3c2ccc(OC)c(OC)c2)ccc1O
inhibition (rep papain-like protease; enzyme activity; 50 µM): 8.5%

Cc1cc(OCc2ccccc2)c2c(c1)C(=O)C=CC2=O
inhibition (rep main protease; enzyme activity; 10 µM): 96.4%

Cc1cccc(NC2CS(=O)(=O)CC2O)c1 (stereo not drawn)
inhibition (rep main protease; enzyme activity; 20 µM): 7.43%

O=C(/C=C/c1ccc(O)c(O)c1)O[C@@H]1C[C@](O)(C(=O)O)C[C@@H](O)[C@H]1O
inhibition (rep main protease; enzyme activity, FRET; 10 µM, 10 min): < 25%

COc1c(-c2ccc(O)c(CC=C(C)C)c2)oc2cc(O)cc(O)c2c1=O
inhibition (rep main protease; enzyme activity; 8 µM): 16.9%

COc1cc2ccc(=O)oc2cc1O
inhibition (rep main protease; enzyme activity, fluorescence; 10 µM, pH 7.2): 61%

COc1cccc2c1C(=O)C(C(C)=O)=CC2=O
inhibition (rep main protease; enzyme activity; 10 µM): 96.1%

O=C(/C=C/c1ccc(O)c(O)c1)OC1CC(OC(=O)/C=C/c2ccc(O)c(O)c2)(C(=O)O)CC(O)C1O (stereo not drawn)
inhibition (rep main protease; enzyme activity; 100 µM): 87.3%

COc1ccc(OC)c2c1C(=O)C=CC2=O
inhibition (rep main protease; enzyme activity; 0.1 µM): 8.9%

Cc1ccc(NC(=O)c2cc3c(=O)n4cccc(C)c4nc3n2C)cc1Cl
inhibition (rep main protease; enzyme activity; 1 mM): 75%

O=c1oc2c(O)c(O)cc3c(=O)oc4c(O)c(O)cc1c4c23
inhibition (rep main protease; enzyme activity, FRET; 10 µM, 10 min): > 50%

CCC(=O)Oc1cccc2c1C(=O)C=CC2=O
inhibition (rep main protease; enzyme activity; 1 µM): 96.5%

Cc1cccc2cc(/C=N\c3ccc(-c4nc5ccccc5[nH]4)cc3)c(Cl)nc12
inhibition (rep papain-like protease; enzyme activity; 10 µM): 10.1%

O=c1c(O)c(-c2cc(O)c(O)c(O)c2)oc2cc(O)ccc12
inhibition (rep main protease; enzyme activity; 20 µM): 94.9%

Cc1cc(O)c2c(=O)c3c(O)cc(O)c4c5c(O)cc(O)c6c(=O)c7c(O)cc(C)c8c1c2c(c34)c(c78)c65
inhibition (rep main protease; enzyme activity; 20 µM): 31.5%

CCc1ccc(NC(=O)c2cc3c(=O)n4ccccc4nc3n2C)cc1
inhibition (rep main protease; enzyme activity; 1 µM): 11%

C/C=C1\C(OC2OC(CO)C(O)C(O)C2O)OC=C(C(=O)OC)C1CC(=O)OCCc1ccc(O)c(O)c1 (stereo not drawn)
inhibition (rep main protease; enzyme activity; 20 µM): 93.8%

O=c1c(O)c(-c2ccccc2)oc2cc(O)cc(O)c12
inhibition (rep main protease; enzyme activity, FRET; 10 µM, 10 min): 25 to 50%

O=C(CCc1ccccc1)Nc1ccc2c(c1)C(=O)OC2
inhibition (rep main protease; enzyme activity; 20 µM): -0.804%

N=C(N)c1ccc2cc(OC(=O)c3ccc(N=C(N)N)cc3)ccc2c1
inhibition (rep main protease; enzyme activity; 10 µM): 13%

O=C(O)[C@H]1O[C@@H](Oc2cc3oc(-c4ccccc4)cc(=O)c3c(O)c2O)[C@H](O)[C@@H](O)[C@@H]1O
inhibition (rep main protease; enzyme activity; 100 µM): 97.6%

COc1cc(C)cc2c1C(=O)C=CC2=O
inhibition (rep main protease; enzyme activity; 10 µM): 90.4%

COC(=O)C1=CO[C@@H](O[C@@H]2O[C@H](CO)[C@@H](O)[C@H](O)[C@H]2O)[C@@H]2[C@@H](C)[C@@H](O)C[C@H]12
inhibition (rep papain-like protease; enzyme activity; 50 µM): -1.7%

O=C(Oc1cncc(Cl)c1)c1cc2c(Cl)cc(Cl)cc2[nH]1
inhibition (rep main protease; enzyme activity, fluorescence; 10 µM, pH 7.2): 100%

COCOc1cc(C)cc2c1C(=O)C=CC2=O
inhibition (rep main protease; enzyme activity; 1 µM): 4.6%

CC(=O)N[C@H](CCCCN)C(=O)N[C@H](Cc1c[nH]c2ccccc12)C(=O)N[C@H](CO)C(=O)N[C@H](Cc1ccc(O)cc1)C(=O)N[C@H](CCC(N)=O)C(=O)N1CCC[C@@H]1C(=O)N[C@@H](C(=O)N[C@H](Cc1c[nH]c2ccccc12)C(=O)N[C@H](CC(=O)O)C(=O)N[C@H](Cc1c[nH]c2ccccc12)C(=O)N[C@@H](C(=O)N[C@H](Cc1c[nH]c2ccccc12)C(=O)N[C@H](CO)C(=O)N[C@H](CCC(=O)O)C(=O)N[C@H](Cc1c[nH]cn1)C(=O)N[C@H](C)C(=O)N[C@H](CCCNC(=N)N)C(N)=O)[C@H](C)O)[C@H](C)O
inhibition (rep main protease; enzyme activity, fluorescence; 140 µM): 100%

Cc1cc(NC(=O)c2cc3c(=O)n4cccc(C)c4nc3n2C)ccc1Br
inhibition (rep main protease; enzyme activity; 100 µM): 59%

C[C@@H]1O[C@@H](O[C@@H]2[C@@H](O)[C@H](OCCc3ccc(O)c(O)c3)O[C@H](CO)[C@H]2OC(=O)/C=C/c2ccc(O)c(O)c2)[C@H](O)[C@H](O)[C@H]1O
inhibition (rep main protease; enzyme activity; 100 µM): 97%

CC[C@H](NC(=O)OCc1ccccc1)C(=O)N[C@H](C(=O)N[C@@H](Cc1ccccc1)C(=O)N(C)N(C#N)CCC(N)=O)C(C)(C)C
inhibition (rep main protease; enzyme activity, fluorescence; 50 µM, pH 7.2): 100%

O=C(NC[C@H](NC(=O)c1cn[nH]c1-c1ccccn1)c1ccc2ccccc2c1)c1cn[nH]c1
inhibition (rep main protease; enzyme activity; 5 µM): 10.7%

Cn1c(C(=O)Nc2ccc(Cl)cc2)cc2c(=O)n3ccccc3nc21
inhibition (rep main protease; enzyme activity; 1 µM): 7.4%

O=c1[nH]c(CCl)nc2sc3c(c12)CCCC3
inhibition (rep main protease; enzyme activity; 20 µM): 29.2%

COc1cc(CC(C)NCc2cc(NC(=O)c3ccccn3)cc(C(=O)N(C)C)c2)ccc1O (stereo not drawn)
inhibition (rep main protease; enzyme activity; 100 µg/mL): 5.47%

c1cc(CN2CCCNCCNCCCNCC2)ccc1CN1CCCNCCNCCCNCC1
inhibition (rep main protease; enzyme activity in cells; HEK-293T; 20 µM): -0.49%

Cc1ccc(-n2cccc2)c(NC(=O)Nc2ccccc2C(F)(F)F)c1
inhibition (rep main protease; enzyme activity; 20 µM): 11.4%

CC1=C2CC(C(=O)N[C@@H]3CN(C(=O)c4cc5ccccc5o4)Cc4nccn4C3)=CN=C2NN1
inhibition (rep main protease; enzyme activity; 5 µM): 11.3%

C[C@@H]1O[C@@H](OC[C@H]2O[C@@H](OCCc3ccc(O)c(O)c3)[C@H](OC(=O)/C=C/c3ccc(O)c(O)c3)[C@@H](O)[C@@H]2O)[C@H](O)[C@H](O)[C@H]1O
inhibition (rep main protease; enzyme activity; 100 µM): 99.3%

Cc1ccc2nc(Cl)c(C=Nc3cc(Br)ccn3)cc2c1
inhibition (rep papain-like protease; enzyme activity; 10 µM): 4.6%

Oc1ccc([C@H]2COc3cc(O)ccc3C2)cc1
inhibition (rep main protease; enzyme activity; 50 µM): 18.5%

COc1cc(C[C@@H](C)[C@@H](C)Cc2ccc(O)c(OC)c2)ccc1O
inhibition (rep papain-like protease; enzyme activity, FRET; 8 µM): 56.4%
